According to ChEMBL document CHEMBL4732162, “Design, synthesis and evaluation of novel ErbB/HDAC multitargeted inhibitors with selectivity in EGFR mutant cell lines” (Eur J Med Chem, 2021):
Calls of active or inactive are those of the source. The rule behind the calls is not given here.

Assays:
[1] = test system: NCI-H1975; assay: Induction of apoptosis in human NCI-H1975 cells assessed as increase in cleaved-PARP level at 0.5 to 5 uM after 48 hrs by Western blot analysis; type: functional, cell-based; conditions: dose 0.5-5 µM
Summary of the method: (§1)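 Cells were treated with compound for 48 h and lysed on ice for 30 min in RIPA buffer with protease and phosphatase inhibitors. Lysates were cleared at 14000 g, 4 °C, and protein quantified by BCA. Samples were boiled in loading buffer, run on 10–12% SDS-PAGE and transferred to PVDF. Membranes were blocked 2 h, incubated in primary antibody overnight at 4 °C, then in secondary antibody 2 h at room temperature.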

[2] = biological target: Epidermal growth factor receptor (Homo sapiens, UniProt P00533, L858R); assay: Inhibition of EGFR L858R (unknown origin) by mobility shift assay
[3] = test system: NCI-H838; assay: Antiproliferation activity against human NCI-H838 cells incubated for 72 hrs by MTT assay; type: functional, cell-based; conditions: NCI-H838, 72 h
[4] = test system: NCI-H1975; assay: Down regulation of AKT protein expression in human NCI-H1975 cells at 0.5 to 5 uM after 48 hrs by Western blot analysis; type: functional, cell-based; conditions: dose 0.5-5 µM; summary of the method: as §1
[5] = test system: NCI-H1975; assay: Down regulation of EGFR protein expression in human NCI-H1975 cells at 0.5 to 5 uM after 48 hrs by Western blot analysis; type: functional, cell-based; conditions: dose 0.5-5 µM; summary of the method: as §1
[6] = test system: NCI-H1975; assay: Cytotoxicity against human NCI-H1975 cells assessed as inhibition of colony formation incubated for 7 days by crystal violet based colony formation assay; type: functional, cell-based; conditions: dose 0.5-5 µM, time 7.0 day
Summary of the method: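 NCI-H1975 cells, 1 × 10⁴/well, were seeded in 6-well plates and cultured 12 h. They were then treated with compound for 7 days. Colonies were fixed in 10% buffered formalin for 1 h and stained with crystal violet for 1 h.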

[7] = biological target: Epidermal growth factor receptor (Homo sapiens, UniProt P00533); assay: Inhibition of EGFR in human NCI-H1975 cells assessed as reduction in AKT phosphorylation at S473 residues at 0.5 to 5 uM after 48 hrs by Western blot analysis; type: cell-based; conditions: dose 0.5-5 µM; summary of the method: as §1
[8] = biological target: Histone deacetylase (Homo sapiens) (UniProt Q13547+O15379+Q9UBN7+Q92769+Q9UQL6+Q8WUI4+Q9BY41+Q96DB2+P56524+Q9UKV0+Q969S8); assay: Inhibition of HDAC in human NCI-H1975 cells assessed as increase in histone H3 acetylation at 2.5 uM after 1 to 12 hrs by Western blot analysis; type: cell-based; conditions: time lower 1.0 hrs, time upper […]
[9] = test system: A549; assay: Antiproliferative activity against human A549 cells incubated for 72 hrs by MTT assay; type: functional, cell-based; conditions: A549, 72 h
[10] = test system: FHC; assay: Cytotoxicity against human FHC cells assessed as reduction of cell viability incubated for 72 hrs by MTT assay; type: ADME, cell-based
[11] = cells; type: cell-based; conditions: BaF3, 72 h
[12] = test system: NCI-H1975; assay: Induction of apoptosis in human NCI-H1975 cells assessed as necrotic cells at 5 uM incubated for 48 hrs by propidium iodide and annexin-V FITC staining based flow cytometry (Rvb =0.18% ); type: functional

Epidermal growth factor receptor (Homo sapiens, UniProt P00533, L858R), sequence (P00533 25-1210 L858R limits assumed): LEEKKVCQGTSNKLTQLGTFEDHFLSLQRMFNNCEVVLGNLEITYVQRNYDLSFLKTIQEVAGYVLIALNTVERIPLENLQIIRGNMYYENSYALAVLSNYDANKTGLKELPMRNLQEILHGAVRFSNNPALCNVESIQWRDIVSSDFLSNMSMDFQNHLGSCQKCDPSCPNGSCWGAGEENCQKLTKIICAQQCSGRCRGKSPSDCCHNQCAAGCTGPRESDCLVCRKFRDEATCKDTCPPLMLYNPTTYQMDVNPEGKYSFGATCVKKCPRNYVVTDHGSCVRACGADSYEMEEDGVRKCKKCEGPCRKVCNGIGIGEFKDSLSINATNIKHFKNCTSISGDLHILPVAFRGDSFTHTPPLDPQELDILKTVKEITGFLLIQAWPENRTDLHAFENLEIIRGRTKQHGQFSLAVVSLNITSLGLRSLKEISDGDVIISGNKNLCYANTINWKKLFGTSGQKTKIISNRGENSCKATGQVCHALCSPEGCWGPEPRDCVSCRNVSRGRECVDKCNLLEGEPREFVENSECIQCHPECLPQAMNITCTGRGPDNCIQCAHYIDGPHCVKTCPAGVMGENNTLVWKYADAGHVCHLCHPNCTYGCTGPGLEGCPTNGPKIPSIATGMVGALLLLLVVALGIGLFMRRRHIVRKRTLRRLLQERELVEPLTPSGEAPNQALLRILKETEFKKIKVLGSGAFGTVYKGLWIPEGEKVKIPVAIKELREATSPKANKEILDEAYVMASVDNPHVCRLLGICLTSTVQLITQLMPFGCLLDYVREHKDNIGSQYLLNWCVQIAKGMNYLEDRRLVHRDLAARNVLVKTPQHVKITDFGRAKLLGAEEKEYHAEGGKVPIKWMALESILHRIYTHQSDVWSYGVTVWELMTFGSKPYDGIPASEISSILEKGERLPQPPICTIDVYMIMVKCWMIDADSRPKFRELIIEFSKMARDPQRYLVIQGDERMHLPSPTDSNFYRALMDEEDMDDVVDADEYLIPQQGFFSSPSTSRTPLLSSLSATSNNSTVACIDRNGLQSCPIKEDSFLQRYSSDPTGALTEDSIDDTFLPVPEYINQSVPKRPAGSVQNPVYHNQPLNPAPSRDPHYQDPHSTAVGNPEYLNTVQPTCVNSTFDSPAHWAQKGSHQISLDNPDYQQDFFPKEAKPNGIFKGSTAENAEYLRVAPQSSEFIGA
Epidermal growth factor receptor (Homo sapiens, UniProt P00533), sequence (P00533 whole entry): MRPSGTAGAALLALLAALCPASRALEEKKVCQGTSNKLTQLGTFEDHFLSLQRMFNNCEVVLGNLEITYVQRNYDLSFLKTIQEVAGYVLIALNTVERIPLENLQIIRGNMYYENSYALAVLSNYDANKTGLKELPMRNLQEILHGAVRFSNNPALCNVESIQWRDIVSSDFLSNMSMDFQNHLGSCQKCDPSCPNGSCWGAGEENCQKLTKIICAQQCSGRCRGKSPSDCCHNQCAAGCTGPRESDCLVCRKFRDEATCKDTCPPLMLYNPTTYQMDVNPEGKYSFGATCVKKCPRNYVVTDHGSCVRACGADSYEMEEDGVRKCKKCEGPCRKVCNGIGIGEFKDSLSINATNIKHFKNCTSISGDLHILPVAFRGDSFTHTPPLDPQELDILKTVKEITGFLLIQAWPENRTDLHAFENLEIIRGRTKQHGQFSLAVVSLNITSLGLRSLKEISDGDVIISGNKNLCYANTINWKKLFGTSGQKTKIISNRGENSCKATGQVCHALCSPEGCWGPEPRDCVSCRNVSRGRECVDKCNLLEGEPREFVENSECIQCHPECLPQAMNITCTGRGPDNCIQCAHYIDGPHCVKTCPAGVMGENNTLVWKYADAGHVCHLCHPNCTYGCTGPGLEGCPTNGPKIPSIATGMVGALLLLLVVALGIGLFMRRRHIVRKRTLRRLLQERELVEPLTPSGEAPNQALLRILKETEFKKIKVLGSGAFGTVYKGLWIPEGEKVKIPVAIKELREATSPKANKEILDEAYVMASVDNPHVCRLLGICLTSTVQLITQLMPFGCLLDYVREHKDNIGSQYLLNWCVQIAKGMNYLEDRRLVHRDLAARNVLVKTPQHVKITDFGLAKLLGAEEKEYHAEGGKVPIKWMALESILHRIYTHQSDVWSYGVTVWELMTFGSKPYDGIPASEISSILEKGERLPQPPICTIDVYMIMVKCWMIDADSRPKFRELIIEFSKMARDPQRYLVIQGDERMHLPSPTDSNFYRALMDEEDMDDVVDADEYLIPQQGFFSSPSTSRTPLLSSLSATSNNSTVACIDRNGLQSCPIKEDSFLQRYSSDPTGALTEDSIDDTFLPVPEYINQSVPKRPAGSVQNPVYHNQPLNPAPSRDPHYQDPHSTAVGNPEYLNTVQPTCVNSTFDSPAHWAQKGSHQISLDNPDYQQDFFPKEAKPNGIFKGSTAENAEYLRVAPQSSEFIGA

IC50 [2]: 0.0011 µM | IC50 [3]: > 50 µM | inhibition [7]: Active | inhibition [8]: Active | IC50 [9]: > 50 µM | IC50 [11]: 7.61 µM
Compound: C=CC(=O)Nc1cc2c(Nc3ccc(F)c(Cl)c3)ncnc2cc1OCc1cn(CCCC(=O)NO)nn1
Activity [1]: Active | Activity [4]: Active | Activity [5]: Active | inhibition [6]: Dose-dependent effect | IC50 [10]: > 25 µM | Activity [12]: 0.57%
